# Reference: ChEMBL document CHEMBL1143835, “Antipropionibacterial activity of BAL19403, a novel macrolide antibiotic” (2007)
# Experiments:
# Cutibacterium acnes [1] = experiment: Antibacterial activity against drug-resistant Propionibacterium acnes EG7NS after 72 hrs; assay type: functional
# In short: (§1)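 MBC for P. acnes followed MIC assays by standard methodology. Samples were plated on Wilkins-Chalgren agar, incubated anaerobically in GENbox jars at 35 to 37°C, and examined for growth after 72 h.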
# Cutibacterium acnes [2] = experiment: Antibacterial activity against drug-resistant Propionibacterium acnes GE46EB after 48 hrs by broth microdilution method; assay type: functional
# In short: (§2)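 Broth microdilution MIC in Wilkins-Chalgren broth without lysed horse blood, following CLSI anaerobe guidelines. Plates were held in anaerobic jars with atmosphere generators (O2 <0.1% by 2.5 h, CO2 >15% by 24 h) at 35 to 37°C for 48 h. Growth was read with an illuminated plate reader and magnifying mirror.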
# Staphylococcus aureus [3] = experiment: Antibacterial activity against borderline oxacillin-resistant Staphylococcus aureus after 20 to 24 hrs by broth microdilution method
# Cutibacterium acnes [4] = experiment: Antibacterial activity against drug-resistant Propionibacterium acnes P429:1 (BC) after 48 hrs by broth microdilution method; assay type: functional; in short: as §2
# Cutibacterium acnes [5] = experiment: Antibacterial activity against drug-resistant Propionibacterium acnes SP64E after 48 hrs by broth microdilution method; assay type: functional; in short: as §2
# Cutibacterium acnes [6] = experiment: Antibacterial activity against drug-resistant Propionibacterium acnes OK8/97 after 48 hrs by broth microdilution method; assay type: functional; in short: as §2
# Cutibacterium acnes [7] = experiment: Antibacterial activity against drug-resistant Propionibacterium acnes P322:2 after 48 hrs by broth microdilution method; assay type: functional; in short: as §2
# [8] = system: Streptococcus equi subsp. zooepidemicus; experiment: Antibacterial activity against Streptococcus equi subsp. zooepidemicus after 48 hrs by broth microdilution method; assay type: functional
# Cutibacterium acnes [9] = experiment: Antibacterial activity against drug-resistant Propionibacterium acnes P:413 after 48 hrs by broth microdilution method; assay type: functional; in short: as §2
# Cutibacterium acnes [10] = experiment: Antibacterial activity against drug-resistant Propionibacterium acnes GE4E after 72 hrs; assay type: functional; in short: as §1
# Cutibacterium acnes [11] = experiment: Antibacterial activity against drug-resistant Propionibacterium acnes SW101CDA after 48 hrs by broth microdilution method; assay type: functional; in short: as §2
# [12] = system: Staphylococcus epidermidis; experiment: Antibacterial activity against Staphylococcus epidermidis after 48 hrs by broth microdilution method; assay type: functional
# Cutibacterium acnes [13] = experiment: Antibacterial activity against drug-resistant Propionibacterium acnes SW26 after 48 hrs by broth microdilution method; assay type: functional; in short: as §2
# Cutibacterium acnes [14] = experiment: Antibacterial activity against drug-resistant Propionibacterium acnes P401:5 after 48 hrs by broth microdilution method; assay type: functional; in short: as §2
# [15] = system: Propionibacterium granulosum; experiment: Antibacterial activity against drug-resistant Propionibacterium granulosum QK6/92 after 48 hrs by broth microdilution method
# Cutibacterium acnes [16] = experiment: Antibacterial activity against drug-resistant Propionibacterium acnes SW11 after 48 hrs by broth microdilution method; assay type: functional; in short: as §2
# Cutibacterium acnes [17] = experiment: Antibacterial activity against drug-resistant Propionibacterium acnes D-04/97 after 48 hrs by broth microdilution method; assay type: functional; in short: as §2
# [18] = Antibacterial activity against Streptococcus dysgalactiae subsp. dysgalactiae after 48 hrs by broth microdilution method; assay type: functional
# Cutibacterium acnes [19] = experiment: Antibacterial activity against drug-resistant Propionibacterium acnes SW101T after 48 hrs by broth microdilution method; assay type: functional; in short: as §2
# [20] = system: Corynebacterium diphtheriae; experiment: Antibacterial activity against Corynebacterium diphtheriae after 48 hrs by broth microdilution method; assay type: functional
# In short: (§3)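 Broth microdilution per CLSI in cation-adjusted Mueller-Hinton broth supplemented with 0.5% (vol/vol) Tween 80. Plates incubated at 35°C in ambient air for 44 to 48 h, then read visually. MICs in μg/ml; a geometric mean MIC was calculated across the corynebacterial strains.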
# Cutibacterium acnes [21] = experiment: Antibacterial activity against drug-resistant Propionibacterium acnes SW17 after 48 hrs by broth microdilution method; assay type: functional; in short: as §2
# Cutibacterium acnes [22] = experiment: MBC/MIC ratio of Propionibacterium acnes SW101T; assay type: functional
# In short: (§4)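 MIC by CLSI broth microdilution in Wilkins-Chalgren broth in anaerobic jars (O2 <0.1%, CO2 >15%), read after 48 h at 35–37°C on an illuminated plate reader. For MBC, samples were plated onto Wilkins-Chalgren agar and incubated anaerobically for 72 h at 35–37°C before growth was scored.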
# Cutibacterium acnes [23] = experiment: Antibacterial activity against drug-resistant Propionibacterium acnes P429:1 (SC) after 48 hrs by broth microdilution method; assay type: functional; in short: as §2
# Cutibacterium acnes [24] = experiment: Antibacterial activity against drug-resistant Propionibacterium acnes P95 after 48 hrs by broth microdilution method; assay type: functional; in short: as §2
# Cutibacterium acnes [25] = experiment: MBC/MIC ratio of Propionibacterium acnes GE4E; assay type: functional; in short: as §4
# Cutibacterium acnes [26] = experiment: Antibacterial activity against drug-resistant Propionibacterium acnes SW101T after 72 hrs; assay type: functional; in short: as §1
# Streptococcus pyogenes = experiment: Antibacterial activity against Streptococcus pyogenes after 20 to 24 hrs by broth microdilution method
# Cutibacterium acnes [27] = experiment: Antibacterial activity against drug-resistant Propionibacterium acnes P425:1 after 48 hrs by broth microdilution method; assay type: functional; in short: as §2
# [28] = system: Corynebacterium amycolatum; experiment: Antibacterial activity against Corynebacterium amycolatum after 48 hrs by broth microdilution method; assay type: functional; in short: as §3
# [29] = system: Corynebacterium minutissimum; experiment: Antibacterial activity against Corynebacterium minutissimum after 48 hrs by broth microdilution method; assay type: functional; in short: as §3
# Cutibacterium acnes [30] = experiment: Antibacterial activity against drug-resistant Propionibacterium acnes EG3NS after 48 hrs by broth microdilution method; assay type: functional; in short: as §2
# Cutibacterium acnes [31] = experiment: Antibacterial activity against drug-resistant Propionibacterium acnes GE4E after 48 hrs by broth microdilution method; assay type: functional; in short: as §2
# [32] = system: Propionibacterium granulosum; experiment: Antibacterial activity against drug-resistant Propionibacterium granulosum NCTC-11865 after 48 hrs by broth microdilution method; assay type: functional; conditions: Cutibacterium granulosum, NCTC-11865, 48 h; in short: as §2
# Staphylococcus aureus [33] = experiment: Antibacterial activity against methicillin-susceptible Staphylococcus aureus after 48 hrs by broth microdilution method; assay type: functional
# Cutibacterium acnes [34] = experiment: Antibacterial activity against drug-resistant Propionibacterium acnes FG7E after 48 hrs by broth microdilution method; assay type: functional; in short: as §2
# Cutibacterium acnes [35] = experiment: Antibacterial activity against drug-resistant Propionibacterium acnes EG13NS after 48 hrs by broth microdilution method; assay type: functional; in short: as §2
# Cutibacterium acnes [36] = experiment: Antibacterial activity against drug-resistant Propionibacterium acnes SW54EA after 48 hrs by broth microdilution method; assay type: functional; in short: as §2
# Cutibacterium acnes [37] = experiment: Antibacterial activity against drug-resistant Propionibacterium acnes SW3CD after 48 hrs by broth microdilution method; assay type: functional; in short: as §2
# Cutibacterium acnes [38] = experiment: Antibacterial activity against drug-resistant Propionibacterium acnes SW3CD after 72 hrs; assay type: functional; in short: as §1
# Staphylococcus aureus [39] = experiment: Antibacterial activity against methicillin-resistant Staphylococcus aureus after 20 to 24 hrs by broth microdilution method
# Cutibacterium acnes [40] = experiment: Antibacterial activity against drug-resistant Propionibacterium acnes EG7NS after 48 hrs by broth microdilution method; assay type: functional; in short: as §2
# Cutibacterium acnes [41] = experiment: Antibacterial activity against drug-resistant Propionibacterium acnes P95 after 72 hrs; assay type: functional; in short: as §1
# Corynebacterium jeikeium = experiment: Antibacterial activity against Corynebacterium jeikeium after 48 hrs by broth microdilution method; assay type: functional; in short: as §3
# Cutibacterium acnes [42] = experiment: Antibacterial activity against drug-resistant Propionibacterium acnes SW10 after 48 hrs by broth microdilution method; assay type: functional; in short: as §2
# Cutibacterium acnes [43] = experiment: Antibacterial activity against drug-resistant Propionibacterium acnes SW16 after 48 hrs by broth microdilution method; assay type: functional; in short: as §2
# Cutibacterium acnes [44] = experiment: MBC/MIC ratio of Propionibacterium acnes P95; assay type: functional; in short: as §4
# Cutibacterium acnes [45] = experiment: MBC/MIC ratio of Propionibacterium acnes SW3CD; assay type: functional; in short: as §4
# Cutibacterium acnes [46] = experiment: MBC/MIC ratio of Propionibacterium acnes EG7NS; assay type: functional; in short: as §4
compound,measurement,setting,value
CC[C@H]1OC(=O)[C@H](C)[C@@H](O[C@H]2C[C@@](C)(OC)[C@@H](O)[C@H](C)O2)[C@H](C)[C@@H](O[C@@H]2O[C@H](C)C[C@H](N(C)C)[C@H]2O)[C@](C)(OC)C[C@@H](C)C(=O)[C@H](C)[C@H]2[C@H](SCCn3cnc4cccnc43)C(=O)O[C@@]21C,MBC,Cutibacterium acnes [1],≤ 0.06 µg/mL
same,MIC,Cutibacterium acnes [2],256 µg/mL
same,MIC,Staphylococcus aureus [3],4.32 µg/mL
same,MIC,Cutibacterium acnes [4],0.5 µg/mL
same,MIC,Cutibacterium acnes [5],≥ 256 µg/mL
same,MIC,Cutibacterium acnes [6],≤ 0.06 µg/mL
same,MIC,Cutibacterium acnes [7],0.25 µg/mL
same,MIC,[8],0.08 µg/mL
same,MIC,Cutibacterium acnes [9],≤ 0.06 µg/mL
same,MBC,Cutibacterium acnes [10],≥ 256 µg/mL
same,MIC,Cutibacterium acnes [11],64 µg/mL
same,MIC,[12],4.24 µg/mL
same,MIC,Cutibacterium acnes [13],≤ 0.06 µg/mL
same,MIC,Cutibacterium acnes [14],≤ 0.06 µg/mL
same,MIC,[15],0.125 µg/mL
same,MIC,Cutibacterium acnes [16],≤ 0.06 µg/mL
same,MIC,Cutibacterium acnes [17],≤ 0.06 µg/mL
same,MIC,[18],0.12 µg/mL
same,MIC,Cutibacterium acnes [19],4 µg/mL
same,MIC,[20],0.88 µg/mL
same,MIC,Cutibacterium acnes [21],≤ 0.06 µg/mL
same,Ratio,Cutibacterium acnes [22],>8
same,MIC,Cutibacterium acnes [23],≤ 0.06 µg/mL
same,MIC,Cutibacterium acnes [24],≤ 0.06 µg/mL
same,Ratio,Cutibacterium acnes [25],>=2
same,MBC,Cutibacterium acnes [26],> 32 µg/mL
same,MIC,Streptococcus pyogenes,0.19 µg/mL
same,MIC,Cutibacterium acnes [27],4 µg/mL
same,MIC,[28],0.88 µg/mL
same,MIC,[29],0.88 µg/mL
same,MIC,Cutibacterium acnes [30],≤ 0.06 µg/mL
same,MIC,Cutibacterium acnes [31],128 µg/mL
same,MIC,[32],≤ 0.06 µg/mL
same,MIC,Staphylococcus aureus [33],4.32 µg/mL
same,MIC,Cutibacterium acnes [34],0.5 µg/mL
same,MIC,Cutibacterium acnes [35],≤ 0.06 µg/mL
same,MIC,Cutibacterium acnes [36],0.5 µg/mL
same,MIC,Cutibacterium acnes [37],≤ 0.06 µg/mL
same,MBC,Cutibacterium acnes [38],≤ 0.06 µg/mL
same,MIC,Staphylococcus aureus [39],4.32 µg/mL
same,MIC,Cutibacterium acnes [40],≤ 0.06 µg/mL
same,MBC,Cutibacterium acnes [41],≤ 0.06 µg/mL
same,MIC,Corynebacterium jeikeium,0.88 µg/mL
same,MIC,Cutibacterium acnes [42],≤ 0.06 µg/mL
same,MIC,Cutibacterium acnes [43],≤ 0.06 µg/mL
CCC[C@@H]1C[C@@H](C(=O)N[C@@H]([C@H]2O[C@H](SC)[C@H](O)[C@@H](O)[C@H]2O)[C@H](C)Cl)N(C)C1 [CLINDAMYCIN],MBC,Cutibacterium acnes [1],> 32 µg/mL
same,MIC,Cutibacterium acnes [2],512 µg/mL
same,MIC,Staphylococcus aureus [3],1.16 µg/mL
same,MIC,Cutibacterium acnes [4],8 µg/mL
same,MIC,Cutibacterium acnes [5],> 512 µg/mL
same,MIC,Cutibacterium acnes [6],0.125 µg/mL
same,MIC,Cutibacterium acnes [7],4 µg/mL
same,MIC,[8],0.11 µg/mL
same,MIC,Cutibacterium acnes [9],≤ 0.06 µg/mL
same,MIC,Cutibacterium acnes [11],≥ 512 µg/mL
same,Ratio,Cutibacterium acnes [44],>64
same,MIC,[12],1.12 µg/mL
same,MIC,Cutibacterium acnes [13],≤ 0.06 µg/mL
same,MIC,Cutibacterium acnes [14],1 µg/mL
same,MIC,[15],1 µg/mL
same,MIC,Cutibacterium acnes [16],0.5 µg/mL
same,MIC,Cutibacterium acnes [17],0.125 µg/mL
same,MIC,[18],0.12 µg/mL
same,MIC,Cutibacterium acnes [19],256 µg/mL
same,MIC,[20],7.97 µg/mL
same,MIC,Cutibacterium acnes [21],≤ 0.06 µg/mL
same,Ratio,Cutibacterium acnes [22],>2
same,MIC,Cutibacterium acnes [23],4 µg/mL
same,MIC,Cutibacterium acnes [24],0.5 µg/mL
same,MIC,Streptococcus pyogenes,0.07 µg/mL
same,MIC,Cutibacterium acnes [27],512 µg/mL
same,Ratio,Cutibacterium acnes [45],>4
same,MIC,[28],7.97 µg/mL
same,MIC,[29],7.97 µg/mL
same,MIC,Cutibacterium acnes [30],0.25 µg/mL
same,MIC,Cutibacterium acnes [31],> 512 µg/mL
same,MIC,[32],≤ 0.06 µg/mL
same,MIC,Staphylococcus aureus [33],1.16 µg/mL
same,MIC,Cutibacterium acnes [34],≥ 32 µg/mL
same,MIC,Cutibacterium acnes [35],≤ 0.06 µg/mL
same,MIC,Cutibacterium acnes [36],32 µg/mL
same,MIC,Cutibacterium acnes [37],8 µg/mL
same,Ratio,Cutibacterium acnes [46],>=533
same,MBC,Cutibacterium acnes [38],> 32 µg/mL
same,MIC,Staphylococcus aureus [39],1.16 µg/mL
same,MIC,Cutibacterium acnes [40],≤ 0.06 µg/mL
same,MBC,Cutibacterium acnes [41],32 µg/mL
same,MIC,Corynebacterium jeikeium,7.97 µg/mL
same,MIC,Cutibacterium acnes [42],0.125 µg/mL
same,MIC,Cutibacterium acnes [43],≤ 0.06 µg/mL
